E-sel inducer – E-selectin induction on HUVECs; 0.37% of 260,000 active; P16581; activation, % at 7.58 µM; AID 686992; HUVEC E-selectin immunofluorescence imaging; normalized: neutral wells 0, TNF-alpha wells 100;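 active means mean E-selectin-positive cell signal at least 10% of the positive control, reached in at least 60% of replicates, without over 20% cell loss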
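Read-out: % PE-positive cells | Test system: HUVEC | Doses: One compound dose added by pin transfer | Buffer or medium: EGM-2 over gelatin coat | Signal: Immunofluorescence imaging | Benchmarks: TNF-alpha, DMSO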
EWS-Fli inh – blocks EWS/Fli oncoprotein-driven transcription; A673 NR0B1-luciferase reporter, viability-normalised; inhibition, % at 12.6 µM; 0.67% of 350,000 active; AID 651661;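 active means mean inhibition of at least 50% after viability correction, with every replicate also passing that limit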;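 further: firefly luciferase signal divided by Alamar Blue viability fluorescence both relative to DMSO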
Ecoli rRNA inh – inhibits bacterial ribosomal RNA function over humanized ribosomes; E. coli WT GFP vs humanized-ribosome RFP mutants, fluorescence, 24 h; hits give low values; DMSO median 0, no signal -100; GFP signal change (wild-type ribosome), % (test concentration not listed); 1.6% of 350,000 active; AID 720706;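 active means significant combined selectivity score with lowered wild-type GFP, culture density cut under 30%, mutant RFP and density less affected; inactive means any of these conditions unmet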
LGR2 inh – Drosophila LGR2 receptor signaling inhibition. HEK293 LGR2, CRE-luciferase, bursicon-stimulated, 4 h. inhibition, % at 9.99 µM. 0.35% of 380,000 active. AID 720647;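 active means drop in luminescence signal, shown as inhibition above about 50% in the replicate tests, limit read from the data, passing the limit was not always enough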;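 further: agonist challenge used bursicon conditioned medium at about half maximal strength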
* hit, by the source's call. A selection: hits, their analogues and other compounds. The true share with any hit is near 2.4%.

For Cc1ccccc1NCC(=O)Nc1cc(S(=O)(=O)N2CCCCC2)ccc1C the results were EWS-Fli inh 1.8, Ecoli rRNA inh 5.5 and LGR2 inh -5.8.
Cc1ccc(S(=O)(=O)N(C)C[C@H]2Oc3ccc(N(C)C)cc3C(=O)N([C@@H](C)CO)C[C@@H]2C)cc1 was read as E-sel inducer 46.6*, Ecoli rRNA inh -2.7 and LGR2 inh 10.1.
Cc1noc(C)c1S(=O)(=O)N(C)C[C@H]1Oc2ccc(NC(=O)CCCN(C)C)cc2C(=O)N([C@H](C)CO)C[C@@H]1C was read as E-sel inducer -1.9, Ecoli rRNA inh -3.5 and LGR2 inh 7.9.
For CCCNC(=O)CSCc1nc(-c2ccc(SC)cc2)oc1C the results were E-sel inducer -0.2, EWS-Fli inh 17.7, Ecoli rRNA inh -19.6 and LGR2 inh -15.9.
`c1ccc(CN=C2NN=C(c3ccccc3)CS2)cc1` gave EWS-Fli inh -58.9, Ecoli rRNA inh -2.9 and LGR2 inh -63.8.
O=S(=O)(c1ccc(Cl)cc1)N1CCN(Cc2cccc(OCCO)c2)CC1 was read as EWS-Fli inh 8.4.
For Cc1ccc(C2CC(c3cccs3)=NN2C(=O)CCl)cc1 (stereo not given) the results were EWS-Fli inh 64.8*, Ecoli rRNA inh -0.5 and LGR2 inh -63.1.
For COc1ccccc1C(=O)NNC(=O)c1ccc2ccccc2c1O the results were E-sel inducer -0.1, EWS-Fli inh -33.0, Ecoli rRNA inh -16.1 and LGR2 inh 0.7.
O=C(NCc1ccc(F)cc1)[C@@H]1[C@@H](CO)[C@@H]2Cn3c(cccc3=O)[C@H]1N2C(=O)C1CC1 was read as E-sel inducer 0.8, Ecoli rRNA inh 3.0 and LGR2 inh -11.1.
Screening c1ccc(C2=NNC(=NCc3ccc4c(c3)OCO4)SC2)cc1 returned LGR2 inh 3.6.
For CCc1ccc(NC(=O)CCC(=O)N2CCSc3ccccc32)cc1 the results were E-sel inducer -0.1, EWS-Fli inh -2.7, Ecoli rRNA inh -21.6 and LGR2 inh -3.0.
`Cc1ccc(S(=O)(=O)N(C)C[C@@H]2Oc3c(NS(=O)(=O)c4ccc(Cl)cc4)cccc3C(=O)N([C@@H](C)CO)C[C@H]2C)cc1` gave E-sel inducer 49.1*, EWS-Fli inh -8.8, Ecoli rRNA inh -4.5 and LGR2 inh -6.9.
`O=C(O)c1ccc(S(=O)(=O)Nc2ccc(O)c(Sc3nc4ccccc4s3)c2)cc1` gave EWS-Fli inh 12.3, Ecoli rRNA inh -23.4* and LGR2 inh -13.7.
Screening COc1ccc(OC)c(Nc2nc(N)nc(CCl)n2)c1 returned E-sel inducer -0.3, EWS-Fli inh inconclusive, Ecoli rRNA inh -6.9 and LGR2 inh 22.1.
Screening O=C(C[C@H]1C=C[C@H](NC(=O)C2CCOCC2)[C@@H](CO)O1)Nc1ccccc1 returned E-sel inducer -0.6, EWS-Fli inh 16.1, Ecoli rRNA inh 1.8 and LGR2 inh 1.1.
CC(=O)c1cccc(NC(=O)C2=CN3CCS(=O)(=O)N=C3C=C2)c1 was read as E-sel inducer 75.2*, EWS-Fli inh 5.2, Ecoli rRNA inh 8.5 and LGR2 inh -22.0.
For Cc1cccc(/C=c2\s/c(=C\C(=O)C(C)(C)C)[nH]c2=O)c1 the results were LGR2 inh -5.8.
For CNC(=S)N(Cc1ccc(Cl)cc1)Cc1cccs1 the results were E-sel inducer 1.6, EWS-Fli inh -3.2, Ecoli rRNA inh -43.2* and LGR2 inh 5.2.
COc1ccc(CN(C)CC(=O)Nc2cc3oc4ccccc4c3cc2OC)c(OC)c1 was read as E-sel inducer 0.3 and LGR2 inh 3.7.
Screening COc1ccc(Nc2nnc(-c3ccc(C(N)=O)cc3)c3ccccc23)cc1 returned E-sel inducer -0.2, EWS-Fli inh -7.0, Ecoli rRNA inh -37.9* and LGR2 inh 6.6.
Screening C=CCN=C1NN=C(c2ccc3c(c2)OCCO3)CS1 returned EWS-Fli inh 58.1*, Ecoli rRNA inh -8.9 and LGR2 inh inconclusive.
`COc1ccc(S(=O)(=O)Nc2ccc3c(c2)C(=O)N([C@H](C)CO)C[C@H](C)[C@@H](CN(C)C(=O)Nc2cccc4ccccc24)O3)cc1` gave E-sel inducer 64.4*, EWS-Fli inh -9.1, Ecoli rRNA inh -1.9 and LGR2 inh -5.5.
CSc1nc(Cl)cc(Nc2ccccc2N)n1 was read as E-sel inducer 2.7, EWS-Fli inh 11.6, Ecoli rRNA inh -23.4* and LGR2 inh 7.9.
For O=S(=O)(Nc1ccc(F)cc1Cl)c1ccc(-c2cnc(C3CC3)o2)cc1 the results were EWS-Fli inh 57.3*, Ecoli rRNA inh -48.3 and LGR2 inh 6.5.
